# Active and inactive are the calls of the source. No cut-off for these calls is given here.
# Tests used:
# [1] = target: T1, Integrin alpha-IIb/beta-3 (Homo sapiens, UniProt P05106+P08514); assay: Inhibition of fibrinogen binding to alpha2bbeta3 isolated from human HEL cells incubated for 1 hr by […] competitive solid-phase binding assay
# Integrin alpha-5/beta-1 [2] = target: T2, Integrin alpha-5/beta-1 (Homo sapiens, UniProt P05556+P08648); assay: Inhibition of fibronectin binding to alpha5beta1 isolated from human K562 cells incubated for 1 hr by […] competitive solid-phase binding assay; assay type: tissue-based
# Procedure, shortened: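 Plates coated overnight at 4 °C in carbonate buffer pH 9.6 with fibronectin 0.5 µg/mL (αvβ3, αvβ6, α5β1), fibrinogen 10 µg/mL (αIIbβ3, αvβ5) or ICAM-1 (αLβ2). Blocked 1 h in buffer containing Ca/Mg/Mn 1 mM each and 1% BSA. Purified integrin (3–10 µg/mL) incubated with compound (10⁻⁴–10⁻¹⁰ M) 1 h at room temperature. Bound integrin detected with primary antibody then AlexaFluor488 secondary, Ex485/Em535. Duplicate, at least three repeats.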
# SK-MEL-24 = assay: Toxicity in human SK-MEL-24 cells assessed as induction of cell necrosis and/or apoptosis incubated for 3 hrs by annexin V-PE and 7-AAD staining based by flow cytometry; details: sk-mel-24, 3 h
# Procedure, shortened: (§1)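 After 3 h incubation, cells resuspended in complete medium and stained with annexin V-PE/7-AAD reagent for 20 min at room temperature in the dark. Flow cytometry sorted cells into viable, early apoptotic and late apoptotic/necrotic populations.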
# MCF7 = assay: Toxicity in human MCF7 cells assessed as induction of cell necrosis and/or apoptosis incubated for 3 hrs by annexin V-PE and 7-AAD staining based by flow cytometry; details: mcf7, 3 h; procedure, shortened: as §1
# HT-29 = assay: Toxicity in human HT-29 cells assessed as induction of cell necrosis and/or apoptosis incubated for 3 hrs by annexin V-PE and 7-AAD staining based by flow cytometry; details: ht-29, 3 h; procedure, shortened: as §1
# K562 = assay: Toxicity in human K562 cells assessed as induction of cell necrosis and/or apoptosis incubated for 3 hrs by annexin V-PE and 7-AAD staining based by flow cytometry; details: k562, 3 h; procedure, shortened: as §1
# HEL = assay: Toxicity in human HEL cells assessed as induction of cell necrosis and/or apoptosis incubated for 3 hrs by annexin V-PE and 7-AAD staining based by flow cytometry; procedure, shortened: as §1
# Integrin alpha-V/beta-5 [3] = target: T3, Integrin alpha-V/beta-5 (Homo sapiens, UniProt P06756+P18084); assay: Agonist activity at alphaVbeta5 in human MCF7 cells assessed as increase in cell adhesion to fibrinogen pre-incubated for 30 mins before fibrinogen and further incubated for 1 hr by nitrophenyl-N-acetyl-beta-D-glucosaminide substrate based chromogenic assay
# Procedure, shortened: (§2)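 Compound or methanol vehicle pre-incubated with cells for 30 min at room temperature. Cells then plated on wells coated overnight at 4 °C with fibronectin 10 µg/mL (SK-MEL-24, K562, HT-29) or fibrinogen 10 µg/mL (MCF7, HEL). Seeding was 50,000 cells/well, or 100000 for HEL. Adhesion ran 1 h at room temperature. Wells washed with 1% BSA/PBS. Adherent cells read by hexosaminidase substrate, absorbance 405 nm. Quadruplicate, at least three repeats.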
# Integrin alpha-V/beta-6 [4] = target: T4, Integrin alpha-V/beta-6 (Homo sapiens, UniProt P06756+P18564); assay: Agonist activity at alphaVbeta6 in human HT-29 cells assessed as increase in cell adhesion to fibronectin pre-incubated for 30 mins before fibronectin and further incubated for 1 hr by nitrophenyl-N-acetyl-beta-D-glucosaminide substrate based chromogenic assay; procedure, shortened: as §2
# Integrin alpha-V/beta-6 [5] = target: T4, Integrin alpha-V/beta-6; assay: Antagonist activity at alphaVbeta6 in human HT-29 cells assessed as reduction in cell adhesion to fibronectin pre-incubated for 30 mins before fibronectin and further incubated for 1 hr by nitrophenyl-N-acetyl-beta-D-glucosaminide substrate based chromogenic assay
# Procedure, shortened: as §2, with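 “BSA/PBS.” for “BSA/PBS. Adherent cells read by hexosaminidase substrate, absorbance 405 nm.”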
# Integrin alpha-4/beta-1 [6] = target: T5, Integrin alpha-4/beta-1 (Homo sapiens, UniProt P05556+P13612); assay: Agonist activity at alpha4beta1 in human Jurkat E6.1 cells assessed as increase in cell adhesion to VCAM1 pre-incubated for 30 mins before VCAM1 and further incubated for 30 mins by […]; assay type: cell-based
# Procedure, shortened: (§3)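 Jurkat E6.1 cells labelled with CellTracker green CMFDA (12.5 µM, 30 min, 37 °C), washed, then pre-incubated 30 min at 37 °C with compound or methanol. Plated at 500,000/well on VCAM-1 (α4β1) or ICAM-1 (αLβ2) coated wells (5 µg/mL) for 30 min at 37 °C. Cells lysed in 0.5% Triton X-100; fluorescence read Ex485/Em535. Quadruplicate, at least three repeats.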
# [7] = target: T1, Integrin alpha-IIb/beta-3; assay: Agonist activity at alpha2bbeta3 in human HEL cells assessed as increase in cell adhesion to fibrinogen pre-incubated for 30 mins before fibrinogen and further incubated for 1 hr by nitrophenyl-N-acetyl-beta-D-glucosaminide substrate based chromogenic assay
# Procedure, shortened: as §2, with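 “BSA/PBS.” for “BSA/PBS. Adherent cells read by hexosaminidase substrate, absorbance 405 nm.”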
# [8] = target: T1, Integrin alpha-IIb/beta-3; assay: Antagonist activity at alpha2bbeta3 in human HEL cells assessed as reduction in cell adhesion to fibrinogen pre-incubated for 30 mins before fibrinogen and further incubated for 1 hr by nitrophenyl-N-acetyl-beta-D-glucosaminide substrate based chromogenic assay
# Procedure, shortened: as §2, with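 “BSA/PBS.” for “BSA/PBS. Adherent cells read by hexosaminidase substrate, absorbance 405 nm.”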
# Integrin alpha-4/beta-1 [9] = target: T5, Integrin alpha-4/beta-1; assay: Antagonist activity at alpha4beta1 in human Jurkat E6.1 cells assessed as reduction in cell adhesion to VCAM1 pre-incubated for 30 mins before VCAM1 and further incubated for 30 mins by […]; assay type: cell-based
# [10] = target: T6, Integrin alpha-L/beta-2 (LFA-1) (Homo sapiens, UniProt P05107+P20701); assay: Agonist activity at alphaLbeta2 in human Jurkat E6.1 cells assessed as increase in cell adhesion to ICAM1 pre-incubated for 30 mins before ICAM1 and further incubated for 30 mins by […]; assay type: cell-based; procedure, shortened: as §3
# [11] = target: T6, Integrin alpha-L/beta-2 (LFA-1); assay: Antagonist activity at alphaLbeta2 in human Jurkat E6.1 cells assessed as reduction in cell adhesion to ICAM1 pre-incubated for 30 mins before ICAM1 and further incubated for 30 mins by […]; assay type: cell-based; procedure, shortened: as §3
# Integrin alpha-V/beta-3 [12] = target: T7, Integrin alpha-V/beta-3 (Homo sapiens, UniProt P05106+P06756); assay: Inhibition of fibronectin binding to human recombinant alphaVbeta3 expressed in HEK293 cells incubated for 1 hr by […] competitive solid-phase binding assay; assay type: cell-based
# Integrin alpha-V/beta-5 [13] = target: T3, Integrin alpha-V/beta-5; assay: Inhibition of fibrinogen binding to alphaVbeta5 isolated form human mCf7 cells incubated for 1 hr by […] competitive solid-phase binding assay
# Integrin alpha-V/beta-6 [14] = target: T4, Integrin alpha-V/beta-6; assay: Inhibition of fibronectin binding to alphaVbeta6 isolated form human HT-29 cells incubated for 1 hr by […] competitive solid-phase binding assay; assay type: tissue-based
# Integrin alpha-4/beta-1 [15] = target: T5, Integrin alpha-4/beta-1; assay: Inhibition of fibronectin binding to […] isolated from human Jurkat E6.1 cells incubated for 1 hr by scintillation-proximity assay based competitive solid-phase binding assay; assay type: tissue-based
# Integrin alpha-V/beta-3 [16] = target: T7, Integrin alpha-V/beta-3; assay: Agonist activity at alphaVbeta3 in human SK-MEL-24 cells assessed as increase in cell adhesion to fibronectin at 2 to 10 ug/ml pre-incubated for 30 mins and further incubated for 1 hr by nitrophenyl-N-acetyl-beta-D-glucosaminide substrate based chromogenic assay; details: filed as agonist, dose 2-10 µg/ml, time 90.0 min
# Integrin alpha-V/beta-3 [17] = target: T7, Integrin alpha-V/beta-3; assay: (§4) Agonist activity at alphaVbeta3 in human SK-MEL-24 cells assessed as increase in cell adhesion to fibronectin at 10 ug/ml pre-incubated for 30 mins and further incubated for 1 hr in presence of in presence of integrin antagonist c(-RGDfV) by nitrophenyl-N-acetyl-beta-D-glucosaminide substrate based chromogenic assay; details: dose 10.0 µg/ml, time 90.0 min
# Integrin alpha-V/beta-3 [18] = target: T7, Integrin alpha-V/beta-3; assay: as §4, with “of neutralizing antibody against the alphaV” for “of in presence of”, “integrin subunit” for “integrin antagonist c(-RGDfV)”; details: dose 10.0 µg/ml, time 90.0 min
# Integrin alpha-V/beta-3 [19] = target: T7, Integrin alpha-V/beta-3; assay: Agonist activity at human alphaVbeta3 expressed in HEK293 cells assessed as increase in ERK1/2 phosphorylation by Western blot analysis; assay type: cell-based; details: filed as agonist
# Integrin alpha-V/beta-3 [20] = target: T7, Integrin alpha-V/beta-3; assay: Antagonist activity at alphaVbeta3 in human SK-MEL-24 cells assessed as reduction in cell adhesion to fibronectin pre-incubated for 30 mins before fibronectin and further incubated for 1 hr by nitrophenyl-N-acetyl-beta-D-glucosaminide substrate based chromogenic assay
# Procedure, shortened: as §2, with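 “BSA/PBS.” for “BSA/PBS. Adherent cells read by hexosaminidase substrate, absorbance 405 nm.”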
# Integrin alpha-V/beta-5 [21] = target: T3, Integrin alpha-V/beta-5; assay: Antagonist activity at alphaVbeta5 in human MCF7 cells assessed as reduction in cell adhesion to fibrinogen pre-incubated for 30 mins before fibrinogen and further incubated for 1 hr by nitrophenyl-N-acetyl-beta-D-glucosaminide substrate based chromogenic assay
# Procedure, shortened: as §2, with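 “BSA/PBS.” for “BSA/PBS. Adherent cells read by hexosaminidase substrate, absorbance 405 nm.”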
# Integrin alpha-5/beta-1 [22] = target: T2, Integrin alpha-5/beta-1; assay: Antagonist activity at alpha5beta1 in human K562 cells assessed as reduction in cell adhesion to fibronectin pre-incubated for 30 mins before fibronectin and further incubated for 1 hr by nitrophenyl-N-acetyl-beta-D-glucosaminide substrate based chromogenic assay; procedure, shortened: as §2
# Integrin alpha-5/beta-1 [23] = target: T2, Integrin alpha-5/beta-1; assay: Antagonist activity at alpha5beta1 in human K562 cells assessed as assessed as reduction in ERK1/2 phosphorylation at 1 to 100 nM by Western blot analysis; assay type: cell-based; details: filed as antagonist, dose 1-100 nM
# Integrin alpha-4/beta-1 [24] = target: T5, Integrin alpha-4/beta-1; assay: Antagonist activity at alpha4beta1 in human Jurkat E6.1 cells assessed as reduction in VCAM-1 induced ERK1/2 phosphorylation at 1 to 100 nM by Western blot analysis; assay type: cell-based; details: filed as antagonist, dose 1-100 nM
# Integrin alpha-4/beta-1 [25] = target: T5, Integrin alpha-4/beta-1; assay: Antagonist activity at alpha4beta1 in human Jurkat E6.1 cells assessed as reduction in VCAM-1 induced ERK1/2 phosphorylation at 1 to 100 pM by Western blot analysis; assay type: cell-based; details: filed as antagonist, dose 1-100 pM
# Integrin alpha-4/beta-1 [26] = target: T5, Integrin alpha-4/beta-1; assay: Antagonist activity at alpha4beta1 in human Jurkat E6.1 cells assessed as reduction in exposure of HUTS-21 epitope measured by mAb binding; assay type: cell-based; details: filed as antagonist
# Procedure, shortened: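 Jurkat E6.1 cells at 10⁶/mL in 1% BSA/HBSS incubated 30 min at 37 °C with compound. PE-labelled HUTS-21 mAb then added for 45 min at room temperature. Cells washed, 10,000 analysed by flow cytometry. MFI corrected to isotype control set to 0. Four independent experiments in duplicate.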
SMILES,IC50 (Integrin alpha-5/beta-1 [2]) [nM],Activity (SK-MEL-24),Activity (MCF7),Activity (HT-29),Activity (K562),Activity (HEL),EC50 (Integrin alpha-V/beta-5 [3]) [nM],EC50 (Integrin alpha-V/beta-6 [4]) [nM],IC50 (Integrin alpha-V/beta-6 [5]) [nM],EC50 [7] [nM],IC50 [8] [nM],IC50 (Integrin alpha-4/beta-1 [9]) [nM],EC50 [10] [nM],IC50 [11] [nM],IC50 (Integrin alpha-V/beta-3 [12]) [nM],IC50 (Integrin alpha-V/beta-5 [13]) [nM],IC50 (Integrin alpha-V/beta-6 [14]) [nM],IC50 (Integrin alpha-4/beta-1 [15]) [nM],also measured
NCc1ccc(NC(=O)N2C(=O)CC2CC(=O)NCC(=O)O)cc1.O=C(O)C(F)(F)F (centres undefined),> 1000,Non-Toxic,Non-Toxic,Non-Toxic,Non-Toxic,Non-Toxic,505,> 5000,> 5000,> 5000,> 5000,> 5000,> 5000,> 5000,1.2,104,> 1000,> 1000,IC50 [1]: > 1000 nM; EC50 (Integrin alpha-4/beta-1 [6]): > 5000 nM; Activity (Integrin alpha-V/beta-3 [16]): Dose-dependent effect; Activity (Integrin alpha-V/beta-3 [17]): inactive; Activity (Integrin alpha-V/beta-3 [18]): inactive; Activity (Integrin alpha-V/beta-3 [19]): Dose-dependent effect
Cc1ccccc1NC(=O)N1C(=O)C[C@H]1C(=O)O,114,Non-Toxic,Non-Toxic,Non-Toxic,Non-Toxic,Non-Toxic,> 5000,> 5000,> 5000,> 5000,> 5000,1.39,> 5000,> 5000,285,> 1000,> 1000,1.1,IC50 (Integrin alpha-V/beta-3 [20]): 352 nM; IC50 (Integrin alpha-V/beta-5 [21]): > 5000 nM; IC50 (Integrin alpha-5/beta-1 [22]): 158 nM; Activity (Integrin alpha-5/beta-1 [23]): Dose-dependent effect; Activity (Integrin alpha-4/beta-1 [24]): Active; Activity (Integrin alpha-4/beta-1 [25]): Dose-dependent effect; Activity (Integrin alpha-4/beta-1 [26]): Dose-dependent effect
